Assay results reported in ChEMBL document CHEMBL1127745, “Synthesis, resolution, and SAR of (+/-)-2-amino-N-methyl-alpha-(3-methyl-2-thienyl)benzeneethanamine++ + and related analogs as noncompetitive NMDA antagonists with neuroprotective properties” (J Med Chem, 1994).

Columns and labels:
Mus musculus = experiment: Effective dose required for 50% inhibition of clonic seizures in mice induced by racemic NMDLA when administered intraperitoneally; format: functional; conditions: ip
Summary of the method: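 Swiss Webster mice, 10 per group, dosed ip with drug in distilled water 0.5 h before N-methyl-D,L-aspartic acid 350 mg/kg sc. Each mouse observed 30 min for clonic seizures lasting at least 3 s; protection means no seizure in that time. Controls received vehicle. ED50 taken at time of peak effect from three or more doses, Litchfield-Wilcoxon method.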

Glutamate NMDA receptor = experiment: Inhibition against NMDA receptor by displacement of [3H]TCP binding from rat cortical membranes; format: cell membranes, Membrane
Rattus norvegicus [1] = experiment: Evaluated for reduction of NMDA-induced necrosis at 7.0 mg/kg intraperitoneal dose in rats.; format: functional
Summary of the method: (§1)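 Male Sprague-Dawley rats (280-310 g) under chloral hydrate (400 mg/kg ip). Unilateral dorsal hippocampal CA1 lesion made by stereotaxic infusion of NMDA 20 nmol over 5 min. Drugs given sc or ip 1 h before infusion. Brains perfusion-fixed at 7 days and cresyl violet-stained; lesion volume measured by image analysis. n = 4 per group, compared with control by t-test.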

Rattus norvegicus [2] = experiment: Evaluated for reduction of NMDA-induced necrosis at 0.7 mg/kg intraperitoneal dose in rats.; format: functional; summary of the method: as §1
Gerbillinae [3] = experiment: Carotid artery occlusion-induced hippocampal damage was evaluated by using compound 15 min before carotid occlusion at 5 mg/kg intraperitoneal dose.; format: functional, Hippocampus
Summary of the method: (§2)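 Male Mongolian gerbils (65-75 g, n = 14-15) under halothane (2.6 vol% induction, 1.2 vol% maintenance in N2:O2 2:1). Forebrain ischemia by bilateral 5-min carotid occlusion with reperfusion. Drug given ip 15 min before or 15 min after occlusion. CA1 cell necrosis rated on a 0-4 scale (0 none to 4 all CA1 cells). Group means compared by t-test.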

Rattus norvegicus [4] = experiment: Evaluated for reduction of NMDA-induced necrosis volume at 0.7 mg/kg intraperitoneally dose in rats.; format: functional; conditions: route intraperitoneal; summary of the method: as §1
Rattus norvegicus [5] = experiment: Evaluated for reduction of NMDA-induced necrosis volume at 2.0 mg/kg intraperitoneally dose in rats.; format: functional; conditions: route intraperitoneal; summary of the method: as §1
Rattus norvegicus [6] = experiment: Percent change in reduction of photochemically induced cerebral focal ischemia in control and treated rat at 3 mg/kg intravenous dose; format: functional
Summary of the method: (§3)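 Male rats (300-350 g) under halothane (3 vol% induction, 1.2 vol% maintenance in O2). Rose Bengal (5 mg in 1 mL) infused through the femoral vein, then thrombotic focal cortical ischemia induced photochemically with light. Drug given iv 30 min after ischemia to groups of 5-7 rats. Infarct volume (mm3) measured by image analysis of cresyl violet-stained 20-µm sections.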

Gerbillinae [7] = experiment: Carotid artery occlusion-induced hippocampal damage was evaluated by using control 15 min before carotid occlusion at 5 mg/kg intraperitoneal dose.; format: functional, Hippocampus; summary of the method: as §2
Rattus norvegicus [8] = experiment: Reduction of photochemically induced cerebral focal ischemia in rat was evaluated by using control at 3 mg/kg intravenous dose; format: functional; summary of the method: as §3
Rattus norvegicus [9] = experiment: Evaluated for reduction of NMDA-induced necrosis at 2.0 mg/kg intraperitoneal dose in rats.; format: functional; summary of the method: as §1
Gerbillinae [10] = experiment: Percent reduction of carotid artery Carotid artery occlusion-induced hippocampal damage at 5 mg/kg intraperitoneal dose.; format: functional, Hippocampus; summary of the method: as §2
Rattus norvegicus [11] = experiment: Evaluated for reduction of NMDA-induced necrosis volume at 7.0 mg/kg intraperitoneally dose in rats.; format: functional; conditions: route intraperitoneal; summary of the method: as §1
Rattus norvegicus [12] = experiment: Reduction of photochemically induced cerebral focal ischemia in rat was evaluated by using compound at 3 mg/kg intravenous dose; format: functional; summary of the method: as §3
Gerbillinae [13] = experiment: Carotid artery occlusion-induced hippocampal damage was evaluated 15 min before carotid occlusion at 30 mg/kg intraperitoneal dose.; format: functional, Hippocampus; summary of the method: as §2
Gerbillinae [14] = experiment: Percent reduction of carotid artery occlusion-induced hippocampal damage at 30 mg/kg intraperitoneal dose.; format: functional, Hippocampus; summary of the method: as §2
Gerbillinae [15] = experiment: Carotid artery occlusion-induced hippocampal damage was evaluated 15 min before carotid occlusion at 60 mg/kg intraperitoneal dose.; format: functional, Hippocampus; summary of the method: as §2
Rattus norvegicus [16] = experiment: Percent change in reduction of photochemically induced cerebral focal ischemia in control and treated rat at 1.0 mg/kg intravenous dose; format: functional; summary of the method: as §3
Rattus norvegicus [17] = experiment: Reduction of photochemically induced cerebral focal ischemia in rat was evaluated 10.0 mg/kg intravenous dose; format: functional; summary of the method: as §3
Rattus norvegicus [18] = experiment: Reduction of photochemically induced cerebral focal ischemia in rat was evaluated 3.0 mg/kg intravenous dose; format: functional; summary of the method: as §3
Rattus norvegicus [19] = experiment: Percent change in reduction of photochemically induced cerebral focal ischemia in control and treated rat at 3.0 mg/kg intravenous dose; format: functional; summary of the method: as §3
Rattus norvegicus [20] = experiment: Percent change in reduction of photochemically induced cerebral focal ischemia in control and treated rat at 20 mg/kg intravenous dose; format: functional; summary of the method: as §3
Gerbillinae [21] = experiment: Carotid artery occlusion-induced hippocampal damage was evaluated 15 min after carotid occlusion 60 mg/kg intraperitoneal dose; format: functional, Hippocampus; summary of the method: as §2
Rattus norvegicus [22] = experiment: Reduction of photochemically induced cerebral focal ischemia in rat was evaluated at 20.0 mg/kg intravenous dose; format: functional; summary of the method: as §3
Rattus norvegicus [23] = experiment: Reduction of photochemically induced cerebral focal ischemia in rat was evaluated at 1.0 mg/kg intravenous dose; format: functional; summary of the method: as §3
Rattus norvegicus [24] = experiment: Evaluated for reduction of NMDA-induced necrosis at 100 mg/kg subcutaneous dose in rats.; format: functional; summary of the method: as §1
Rattus norvegicus [25] = experiment: Evaluated for reduction of NMDA-induced necrosis volume at 30 mg/kg subcutaneous dose in rats.; format: functional; summary of the method: as §1
Rattus norvegicus [26] = experiment: Evaluated for reduction of NMDA-induced necrosis at 30 mg/kg subcutaneous dose in rats.; format: functional; summary of the method: as §1
Rattus norvegicus [27] = experiment: Evaluated for reduction of NMDA-induced necrosis volume at 100 mg/kg subcutaneous dose in rats.; format: functional; summary of the method: as §1
Rattus norvegicus [28] = experiment: Reduction of photochemically induced cerebral focal ischemia in rat was evaluated at 0.1 mg/kg intravenous dose; format: functional; summary of the method: as §3
Gerbillinae [29] = experiment: Carotid artery occlusion-induced hippocampal damage was evaluated by using compound 15 min before carotid occlusion at 30 mg/kg intraperitoneal dose.; format: functional, Hippocampus; summary of the method: as §2
Rattus norvegicus [30] = experiment: Percent change in reduction of photochemically induced cerebral focal ischemia in control and treated rat at 0.3 mg/kg intravenous dose; format: functional; summary of the method: as §3
Gerbillinae [31] = experiment: Carotid artery occlusion-induced hippocampal damage was evaluated 15 min after carotid occlusion 30 mg/kg intraperitoneal dose; format: functional, Hippocampus; summary of the method: as §2
Gerbillinae [32] = experiment: Percent reduction Carotid artery occlusion-induced hippocampal damage at 50 mg/kg intraperitoneal dose.; format: functional, Hippocampus; summary of the method: as §2
Gerbillinae [33] = experiment: Carotid artery occlusion-induced hippocampal damage was evaluated by using compound 15 min before carotid occlusion at 30 mg/kg intraperitoneal dose; format: functional, Hippocampus; summary of the method: as §2
Rattus norvegicus [34] = experiment: Reduction of photochemically induced cerebral focal ischemia in rat was evaluated at 10 mg/kg intravenous dose; format: functional; summary of the method: as §3
Gerbillinae [35] = experiment: Carotid artery occlusion-induced hippocampal damage was evaluated 15 min after carotid occlusion 50 mg/kg intraperitoneal dose; format: functional, Hippocampus; summary of the method: as §2
Rattus norvegicus [36] = experiment: Reduction of photochemically induced cerebral focal ischemia in rat was evaluated at 0.3 mg/kg intravenous dose; format: functional; summary of the method: as §3
Gerbillinae [37] = experiment: Percent reduction Carotid artery occlusion-induced hippocampal damage at 10 mg/kg intraperitoneal dose.; format: functional, Hippocampus; summary of the method: as §2
Gerbillinae [38] = experiment: Percent reduction Carotid artery occlusion-induced hippocampal damage at 30 mg/kg intraperitoneal dose.; format: functional, Hippocampus; summary of the method: as §2
Rattus norvegicus [39] = experiment: Reduction of photochemically induced cerebral focal ischemia in rat was evaluated at 3.0 mg/kg intravenous dose; format: functional; summary of the method: as §3
Gerbillinae [40] = experiment: Carotid artery occlusion-induced hippocampal damage was evaluated 15 min after carotid occlusion 10 mg/kg intraperitoneal dose; format: functional, Hippocampus; summary of the method: as §2
Rattus norvegicus [41] = experiment: Percent change in reduction of photochemically induced cerebral focal ischemia in control and treated rat at 10 mg/kg intravenous dose; format: functional; summary of the method: as §3

## CNC(Cc1ccccc1N)c1ccc(C)s1 (stereo not given)
Mus musculus
  ED50: > 60 mg/kg
Glutamate NMDA receptor
  IC50: 5200 nM

## CNC(Cc1ccc(Cl)cc1N)c1sccc1C.Cl (stereo not given)
Mus musculus
  ED50: ≥ 60 mg/kg
Glutamate NMDA receptor
  IC50: 18000 nM

## CNC(Cc1ccccc1N)c1cccs1.Cl (stereo not given)
Mus musculus
  ED50: > 60 mg/kg

## CNc1ccccc1CC(c1sccc1C)N(C)C (stereo not given)
Mus musculus
  ED50: > 60 mg/kg

## Cc1ccsc1C(N)Cc1ccccc1N.Cl (stereo not given)
Mus musculus
  ED50: 19 mg/kg
Glutamate NMDA receptor
  IC50: 4000 nM

## C[C@]12N[C@H](Cc3ccccc31)c1ccccc12 [DIZOCILPINE]
Rattus norvegicus [1]
  Reduction: <98%
Rattus norvegicus [2]
  Reduction: <44%
Gerbillinae [3]
  Treated: 0.8
Rattus norvegicus [4]
  Volume: 0.1 µM
Rattus norvegicus [5]
  Volume: 0.01 µM
Mus musculus
  ED50: 0.38 mg/kg
Rattus norvegicus [6]
  Change: -24%
Gerbillinae [7]
  Control: 1.05
Rattus norvegicus [8]
  Control: 68
Rattus norvegicus [9]
  Reduction: <94%
Gerbillinae [10]
  Reduction: <22%
Rattus norvegicus [11]
  Volume: 0.0025 µM
Rattus norvegicus [12]
  Treated: 52

## CNc1ccccc1CC(NC)c1sccc1C.Cl (stereo not given)
Mus musculus
  ED50: > 60 mg/kg
Glutamate NMDA receptor
  IC50: 3800 nM

## CNC(Cc1ccccc1N)c1sccc1C.Cl (single isomer, unassigned; (-))
Gerbillinae [13]
  Treated: 2.8
Gerbillinae [14]
  Reduction: 32%
Gerbillinae [15]
  Treated: 0.9
Rattus norvegicus [16]
  Change: 7%
Rattus norvegicus [17]
  Treated: 93
Glutamate NMDA receptor
  IC50: 57000 nM
Rattus norvegicus [18]
  Treated: 73
Rattus norvegicus [19]
  Change: 6%
Rattus norvegicus [20]
  Change: 13%
Gerbillinae [21]
  Treated: 3.3
Rattus norvegicus [22]
  Treated: 79
Rattus norvegicus [23]
  Treated: 66

## CNC(Cc1ccc(C(F)(F)F)cc1N)c1sccc1C (stereo not given)
Glutamate NMDA receptor
  IC50: > 10000 nM

## Cc1ccsc1C(Cc1ccccc1N(C)C)N(C)C (stereo not given)
Mus musculus
  ED50: > 60 mg/kg
Glutamate NMDA receptor
  IC50: 330 nM

## CNC(Cc1cc(Br)ccc1N)c1sccc1C (stereo not given)
Mus musculus
  ED50: > 5 mg/kg
Glutamate NMDA receptor
  IC50: 45 nM

## CNC(Cc1cc(Cl)ccc1N)c1sccc1C (stereo not given)
Mus musculus
  ED50: ≥ 30 mg/kg
Glutamate NMDA receptor
  IC50: 25 nM

## CCNC(Cc1ccccc1N)c1sccc1C.Cl (stereo not given)
Rattus norvegicus [24]
  Reduction: 95%
Rattus norvegicus [25]
  Volume: 0.059 µM
Rattus norvegicus [26]
  Reduction: 67%
Mus musculus
  ED50: 6.4 mg/kg
Glutamate NMDA receptor
  IC50: 43 nM
Rattus norvegicus [27]
  Volume: 0.0098 µM

## CNC(Cc1ccccc1N)c1sccc1C.Cl (stereo in doubt; (+)3a)
Gerbillinae [14]
  Reduction: 51%
Rattus norvegicus [28]
  Treated: 59
Rattus norvegicus [16]
  Change: 14%
Glutamate NMDA receptor
  IC50: 180 nM
Gerbillinae [29]
  Treated: 1.5
Rattus norvegicus [30]
  Change: 13%
Rattus norvegicus [23]
  Treated: 67

## Cc1ccsc1C(Cc1ccccc1N)N(C)C (stereo not given)
Mus musculus
  ED50: > 60 mg/kg
Glutamate NMDA receptor
  IC50: 370 nM

## O=C(O)C1CN(CCCP(=O)(O)O)CCN1 (stereo not given)
Glutamate NMDA receptor
  IC50: > 100000 nM

## CNC(Cc1ccccc1N)c1sccc1C.Cl (stereo in doubt; 3a)
Gerbillinae [14]
  Reduction: 75%
Rattus norvegicus [24]
  Reduction: 68%
Gerbillinae [31]
  Treated: 2.13
Gerbillinae [32]
  Reduction: 18%
Gerbillinae [33]
  Treated: 0.3
Rattus norvegicus [34]
  Treated: 86
Gerbillinae [35]
  Treated: 2.13
Rattus norvegicus [36]
  Treated: 72
Mus musculus
  ED50: 27.8 mg/kg
Gerbillinae [37]
  Reduction: 2%
Rattus norvegicus [16]
  Change: -27%
Rattus norvegicus [6]
  Change: -16%
Glutamate NMDA receptor
  IC50: 350 nM
Rattus norvegicus [27]
  Volume: 0.057 µM
Gerbillinae [38]
  Reduction: 26%
Rattus norvegicus [39]
  Treated: 63
Gerbillinae [40]
  Treated: 2.8
Rattus norvegicus [41]
  Change: 6%
Rattus norvegicus [30]
  Change: 0%
Rattus norvegicus [23]
  Treated: 57

## CCCNC(Cc1ccccc1N)c1sccc1C.Cl (stereo not given)
Mus musculus
  ED50: 14.1 mg/kg
Glutamate NMDA receptor
  IC50: 130 nM
